Test results as given in ChEMBL document CHEMBL2040727, “Substituted thiazoles VI. Synthesis and antitumor activity of new 2-acetamido- and 2 or 3-propanamido-thiazole analogs” (2012).

Tested on: OVCAR-5
Assay: Growth inhibition of human OVCAR5 cells at 10 uM after 48 hrs by coulter counter analysis
Assay type: functional
Conditions: OVCAR-5, 48 h, read-out: GI
How it was run: (§1)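 Single-dose NCI 60-line panel screen of test compounds. Cells grown in RPMI 1640 with 10% FBS. Compounds dissolved in DMSO, then diluted in phosphate buffer saline (final DMSO below 1%). Wells run in duplicate at 6 × 10⁴ cells/ml. Controls held PBS and DMSO at matching dilutions. Incubation 48 h at 37 °C under humidified 5% CO2. Cells diluted tenfold in saline and counted by Coulter counter. Percent growth inhibition taken from mean-graph of treated-cell growth.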

Row | Compound | inhibition of growth at 10 µM [%]
1 | CCOC(=O)c1sc(NC(=O)CCN2CCN(C)CC2)nc1C | < 10

Tested on: SK-MEL-5
Assay: Growth inhibition of human SK-MEL-5 cells at 10 uM after 48 hrs by coulter counter analysis
Assay type: functional
Conditions: SK-MEL-5, 48 h, read-out: GI
How it was run: as §1

Row | Compound | inhibition of growth at 10 µM [%]
2 | CCOC(=O)c1sc(NC(=O)CCN2CCN(C)CC2)nc1C | < 10

Tested on: MDA-MB-231
Assay: Growth inhibition of human MDA-MB-231 cells at 10 uM after 48 hrs by coulter counter analysis
Assay type: functional
Conditions: MDA-MB-231, 48 h, read-out: GI
How it was run: as §1

Row | Compound | inhibition of growth at 10 µM [%]
3 | CCOC(=O)c1sc(NC(=O)CCN2CCN(C)CC2)nc1C | < 10

Tested on: SF-295
Assay: Growth inhibition of human SF295 cells at 10 uM after 48 hrs by coulter counter analysis
Assay type: functional
Conditions: SF-295, 48 h, read-out: GI
How it was run: as §1

Row | Compound | inhibition of growth at 10 µM [%]
4 | CCOC(=O)c1sc(NC(=O)CCN2CCN(C)CC2)nc1C | < 10

Tested on: NCI-H322M
Assay: Growth inhibition of human NCI-H322M cells at 10 uM after 48 hrs by coulter counter analysis
Assay type: functional
Conditions: read-out: GI
How it was run: as §1

Row | Compound | inhibition of growth at 10 µM [%]
5 | CCOC(=O)c1sc(NC(=O)CCN2CCN(C)CC2)nc1C | < 10

Tested on: MDA-MB-468
Assay: Growth inhibition of human MDA-MB-468 cells at 10 uM after 48 hrs by coulter counter analysis
Assay type: functional
Conditions: MDA-MB-468, 48 h, read-out: GI
How it was run: as §1

Row | Compound | inhibition of growth at 10 µM [%]
6 | CCOC(=O)c1sc(NC(=O)CCN2CCN(C)CC2)nc1C | 25.2

Tested on: LOX IMVI
Assay: Growth inhibition of human LOXIMVI cells at 10 uM after 48 hrs by coulter counter analysis
Assay type: functional
Conditions: read-out: GI
How it was run: as §1

Row | Compound | inhibition of growth at 10 µM [%]
7 | CCOC(=O)c1sc(NC(=O)CCN2CCN(C)CC2)nc1C | 15.5

Tested on: Malme-3M
Assay: Growth inhibition of human MALME-3M cells at 10 uM after 48 hrs by coulter counter analysis
Assay type: functional
Conditions: read-out: GI
How it was run: as §1

Row | Compound | inhibition of growth at 10 µM [%]
8 | CCOC(=O)c1sc(NC(=O)CCN2CCN(C)CC2)nc1C | < 10

Tested on: SN12C
Assay: Growth inhibition of human SN12C cells at 10 uM after 48 hrs by coulter counter analysis
Assay type: functional
Conditions: read-out: GI
How it was run: as §1

Row | Compound | inhibition of growth at 10 µM [%]
9 | CCOC(=O)c1sc(NC(=O)CCN2CCN(C)CC2)nc1C | < 10

Tested on: KM12
Assay: Growth inhibition of human KM12 cells at 10 uM after 48 hrs by coulter counter analysis
Assay type: functional
Conditions: KM12, 48 h, read-out: GI
How it was run: as §1

Row | Compound | inhibition of growth at 10 µM [%]
10 | CCOC(=O)c1sc(NC(=O)CCN2CCN(C)CC2)nc1C | < 10

Tested on: not listed separately
Assay: Growth inhibition of human NCI-ADR-RES cells at 10 uM after 48 hrs by coulter counter analysis
Assay type: functional
Conditions: read-out: GI
How it was run: as §1

Row | Compound | inhibition of growth at 10 µM [%]
11 | CCOC(=O)c1sc(NC(=O)CCN2CCN(C)CC2)nc1C | < 10

Tested on: ACHN
Assay: Growth inhibition of human ACHN cells at 10 uM after 48 hrs by coulter counter analysis
Assay type: functional
Conditions: read-out: GI
How it was run: as §1

Row | Compound | inhibition of growth at 10 µM [%]
12 | CCOC(=O)c1sc(NC(=O)CCN2CCN(C)CC2)nc1C | < 10

Tested on: not listed separately
Assay: Growth inhibition of human Hs 578T cells at 10 uM after 48 hrs by coulter counter analysis
Assay type: functional
Conditions: read-out: GI
How it was run: as §1

Row | Compound | inhibition of growth at 10 µM [%]
13 | CCOC(=O)c1sc(NC(=O)CCN2CCN(C)CC2)nc1C | < 10

Tested on: OVCAR-8
Assay: Growth inhibition of human OVCAR8 cells at 10 uM after 48 hrs by coulter counter analysis
Assay type: functional
Conditions: OVCAR-8, 48 h, read-out: GI
How it was run: as §1

Row | Compound | inhibition of growth at 10 µM [%]
14 | CCOC(=O)c1sc(NC(=O)CCN2CCN(C)CC2)nc1C | < 10

Tested on: SW-620
Assay: Growth inhibition of human SW620 cells at 10 uM after 48 hrs by coulter counter analysis
Assay type: functional
Conditions: SW-620, 48 h, read-out: GI
How it was run: (§2)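 Single-dose screen in the NCI 60 cell line panel. Cells grown in RPMI 1640 with 10% FBS. Compounds dissolved in DMSO and diluted in phosphate buffered saline, final DMSO under 1%. Duplicate wells seeded from culture at 6 × 10⁴ cells/ml. Incubated 48 h at 37 °C, humidified, 5% CO2. Cells diluted tenfold in saline and Coulter-counted. Percent growth inhibition computed against PBS/DMSO controls.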

Row | Compound | inhibition of growth at 10 µM [%]
15 | CCOC(=O)c1sc(NC(=O)CCN2CCN(C)CC2)nc1C | < 10

Tested on: MDA-MB-435
Assay: Growth inhibition of human MDA-MB-435 cells at 10 uM after 48 hrs by coulter counter analysis
Assay type: functional
Conditions: MDA-MB-435, 48 h, read-out: GI
How it was run: as §1

Row | Compound | inhibition of growth at 10 µM [%]
16 | CCOC(=O)c1sc(NC(=O)CCN2CCN(C)CC2)nc1C | < 10

Tested on: UO-31
Assay: Growth inhibition of human UO31 cells at 10 uM after 48 hrs by coulter counter analysis
Assay type: functional
Conditions: UO-31, 48 h, read-out: GI
How it was run: as §2

Row | Compound | inhibition of growth at 10 µM [%]
17 | CCOC(=O)c1sc(NC(=O)CCN2CCN(C)CC2)nc1C | 19.3

Tested on: COLO 205
Assay: Growth inhibition of human COLO205 cells at 10 uM after 48 hrs by coulter counter analysis
Assay type: functional
Conditions: COLO 205, 48 h, read-out: GI
How it was run: as §1

Row | Compound | inhibition of growth at 10 µM [%]
18 | CCOC(=O)c1sc(NC(=O)CCN2CCN(C)CC2)nc1C | < 10

Tested on: NCI-H522
Assay: Growth inhibition of human NCI-H522 cells at 10 uM after 48 hrs by coulter counter analysis
Assay type: functional
Conditions: NCI-H522, 48 h, read-out: GI
How it was run: as §1

Row | Compound | inhibition of growth at 10 µM [%]
19 | CCOC(=O)c1sc(NC(=O)CCN2CCN(C)CC2)nc1C | 12.9

Tested on: HCC 2998
Assay: Growth inhibition of human HCC2998 cells at 10 uM after 48 hrs by coulter counter analysis
Assay type: functional
Conditions: HCC 2998, 48 h, read-out: GI
How it was run: as §1

Row | Compound | inhibition of growth at 10 µM [%]
20 | CCOC(=O)c1sc(NC(=O)CCN2CCN(C)CC2)nc1C | < 10

Tested on: SK-MEL-2
Assay: Growth inhibition of human SK-MEL-2 cells at 10 uM after 48 hrs by coulter counter analysis
Assay type: functional
Conditions: SK-MEL-2, 48 h, read-out: GI
How it was run: as §1

Row | Compound | inhibition of growth at 10 µM [%]
21 | CCOC(=O)c1sc(NC(=O)CCN2CCN(C)CC2)nc1C | < 10

Tested on: OVCAR-3
Assay: Growth inhibition of human OVCAR3 cells at 10 uM after 48 hrs by coulter counter analysis
Assay type: functional
Conditions: OVCAR-3, 48 h, read-out: GI
How it was run: as §1

Row | Compound | inhibition of growth at 10 µM [%]
22 | CCOC(=O)c1sc(NC(=O)CCN2CCN(C)CC2)nc1C | < 10

Tested on: NCI-H226
Assay: Growth inhibition of human NCI-H226 cells at 10 uM after 48 hrs by coulter counter analysis
Assay type: functional
Conditions: NCI-H226, 48 h, read-out: GI
How it was run: as §1

Row | Compound | inhibition of growth at 10 µM [%]
23 | CCOC(=O)c1sc(NC(=O)CCN2CCN(C)CC2)nc1C | < 10

Tested on: RPMI-8226
Assay: Growth inhibition of human RPMI8226 cells at 10 uM after 48 hrs by coulter counter analysis
Assay type: functional
Conditions: RPMI-8226, 48 h, read-out: GI
How it was run: as §1

Row | Compound | inhibition of growth at 10 µM [%]
24 | CCOC(=O)c1sc(NC(=O)CCN2CCN(C)CC2)nc1C | < 10

Tested on: BT-549
Assay: Growth inhibition of human BT549 cells at 10 uM after 48 hrs by coulter counter analysis
Assay type: functional
Conditions: BT-549, 48 h, read-out: GI
How it was run: as §1

Row | Compound | inhibition of growth at 10 µM [%]
25 | CCOC(=O)c1sc(NC(=O)CCN2CCN(C)CC2)nc1C | < 10

Tested on: SF-539
Assay: Growth inhibition of human SF539 cells at 10 uM after 48 hrs by coulter counter analysis
Assay type: functional
Conditions: SF-539, 48 h, read-out: GI
How it was run: as §1

Row | Compound | inhibition of growth at 10 µM [%]
26 | CCOC(=O)c1sc(NC(=O)CCN2CCN(C)CC2)nc1C | < 10

Tested on: M14
Assay: Growth inhibition of human M14 cells at 10 uM after 48 hrs by coulter counter analysis
Assay type: functional
Conditions: M14, 48 h, read-out: GI
How it was run: as §1

Row | Compound | inhibition of growth at 10 µM [%]
27 | CCOC(=O)c1sc(NC(=O)CCN2CCN(C)CC2)nc1C | < 10

Tested on: SR
Assay: Growth inhibition of human SR cells at 10 uM after 48 hrs by coulter counter analysis
Assay type: functional
Conditions: read-out: GI
How it was run: as §2

Row | Compound | inhibition of growth at 10 µM [%]
28 | CCOC(=O)c1sc(NC(=O)CCN2CCN(C)CC2)nc1C | 20.3

Tested on: HOP-92
Assay: Growth inhibition of human HOP92 cells at 10 uM after 48 hrs by coulter counter analysis
Assay type: functional
Conditions: HOP-92, 48 h, read-out: GI
How it was run: as §1

Row | Compound | inhibition of growth at 10 µM [%]
29 | CCOC(=O)c1sc(NC(=O)CCN2CCN(C)CC2)nc1C | < 10

Tested on: HCT-15
Assay: Growth inhibition of human HCT15 cells at 10 uM after 48 hrs by coulter counter analysis
Assay type: functional
Conditions: HCT-15, 48 h, read-out: GI
How it was run: as §1

Row | Compound | inhibition of growth at 10 µM [%]
30 | CCOC(=O)c1sc(NC(=O)CCN2CCN(C)CC2)nc1C | < 10

Tested on: UACC-62
Assay: Growth inhibition of human UACC62 cells at 10 uM after 48 hrs by coulter counter analysis
Assay type: functional
Conditions: UACC-62, 48 h, read-out: GI
How it was run: as §2

Row | Compound | inhibition of growth at 10 µM [%]
31 | CCOC(=O)c1sc(NC(=O)CCN2CCN(C)CC2)nc1C | < 10

Tested on: IGROV-1
Assay: Growth inhibition of human IGROV1 cells at 10 uM after 48 hrs by coulter counter analysis
Assay type: functional
Conditions: IGROV-1, 48 h, read-out: GI
How it was run: as §1

Row | Compound | inhibition of growth at 10 µM [%]
32 | CCOC(=O)c1sc(NC(=O)CCN2CCN(C)CC2)nc1C | < 10

Tested on: OVCAR-4
Assay: Growth inhibition of human OVCAR4 cells at 10 uM after 48 hrs by coulter counter analysis
Assay type: functional
Conditions: OVCAR-4, 48 h, read-out: GI
How it was run: as §1

Row | Compound | inhibition of growth at 10 µM [%]
33 | CCOC(=O)c1sc(NC(=O)CCN2CCN(C)CC2)nc1C | < 10

Tested on: T47D
Assay: Growth inhibition of human T47D cells at 10 uM after 48 hrs by coulter counter analysis
Assay type: functional
Conditions: read-out: GI
How it was run: as §2

Row | Compound | inhibition of growth at 10 µM [%]
34 | CCOC(=O)c1sc(NC(=O)CCN2CCN(C)CC2)nc1C | < 10

Tested on: MCF7
Assay: Growth inhibition of human MCF7 cells at 10 uM after 48 hrs by coulter counter analysis
Assay type: functional
Conditions: MCF7, 48 h, read-out: GI
How it was run: as §1

Row | Compound | inhibition of growth at 10 µM [%]
35 | CCOC(=O)c1sc(NC(=O)CCN2CCN(C)CC2)nc1C | 16.3

Tested on: SF-268
Assay: Growth inhibition of human SF268 cells at 10 uM after 48 hrs by coulter counter analysis
Assay type: functional
Conditions: SF-268, 48 h, read-out: GI
How it was run: as §1

Row | Compound | inhibition of growth at 10 µM [%]
36 | CCOC(=O)c1sc(NC(=O)CCN2CCN(C)CC2)nc1C | < 10
